Measurements from ChEMBL document CHEMBL4270592, “8-Aryl-6-chloro-3-nitro-2-(phenylsulfonylmethyl)imidazo[1,2-a]pyridines as potent antitrypanosomatid molecules bioactivated by type 1 nitroreductases” (Eur J Med Chem, 2018).

Assays:
[1] = Selectivity index, ratio of CC50 for human HepG2 cells to IC50 for trypomastigote stage of Trypanosoma brucei brucei AnTat 1.9; type: toxicity; settings: read-out: Ratio CC50/IC50
[2] = Selectivity index, ratio of CC50 for human HepG2 cells to IC50 for axenic amastigote stage of Leishmania infantum; type: toxicity; settings: read-out: Ratio CC50/IC50
Leishmania infantum = assay: Antileishmanial activity against axenic amastigote stage of Leishmania infantum assessed as inhibition of parasite metabolic activity after 48 hrs by luciferase reporter gene based luminescence assay; type: functional, organism-based
How it was run: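 L. infantum promastigotes in log phase switched to RPMI 1640 pH 5.4 for 24 h at 24 °C, then 24 h at 37 °C to give axenic amastigotes. Seeded at 2.106 parasites/mL with compounds in DMSO (final <0.5% v/v), in duplicate, 48 h at 37 °C. Wells checked for precipitate, luciferase luminescence read, IC50 by non-linear regression as mean.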

[3] = tested on: Trypanosoma brucei brucei; assay: Antitrypanosomal activity against trypomastigote stage of Trypanosoma brucei brucei AnTat 1.9 assessed as decrease in parasite viability after 69 hrs by Alamar blue assay; type: functional, organism-based; settings: AnTat 1.9, 69 h
How it was run: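 AnTat 1.9 in MEM with Earle's salts plus 0.5 mM mercaptoethanol, 1.5 mM L-cysteine, 0.05 mM bathocuproine sulfate and 20% heat-inactivated horse serum, 37 °C, 5% CO2. Seeded 2000 parasites/100 µL with compounds in DMSO, in duplicate, 69 h, then Alamar Blue for 5 h.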

HepG2 = assay: Cytotoxicity against human HepG2 cells assessed as reduction in cell viability after 72 hrs by MTT assay; type: cell-based; settings: hepg2, 72 h
How it was run: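 HepG2 cells in RPMI with 10% FCS, L-glutamine and penicillin/streptomycin, 37 °C, 6% CO2. After 24 h, compounds in DMSO (final <0.5% v/v) added for 72 h, in duplicate. Precipitate checked, MTT (0.5 mg/mL) 2 h, formazan dissolved in DMSO, A570 with 630 nm reference. Viability as % of untreated control; CC50 from dose-response curve; doxorubicin positive control.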

[4] = Electrochemical behavior of the compound assessed as redox potential corrected toward normal hydrogen electrode by cyclic voltammetry; type: physicochemical
Leishmania donovani [5] = assay: Antileishmanial activity against intramacrophage amastigote stage of Leishmania donovani infected in human THP1 cells after 120 hrs by Giemsa staining based microscopy; type: functional, organism-based; settings: THP-1, 120 h
How it was run: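 THP-1 cells differentiated with PMA (final 50 ng/mL) for 48 h at 37 °C, 6% CO2. Infected 10:1 with L. donovani promastigotes acidified 24 h at 27 °C in Schneider 20% FCS pH 5.4. After 24 h, compounds added in duplicate (DMSO <0.5% v/v) for 120 h.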

[6] = Selectivity index, ratio of CC50 for human HepG2 cells to IC50 for promastigote stage of Leishmania donovani MHOM/IN/00/DEVI; type: toxicity; settings: read-out: Ratio CC50/IC50
[7] = Substrate activity at recombinant nitroreductase 2 in promastigote stage of Leishmania donovani MHOM/SD/62/1S-CL2D LdBOB assessed as inhibition of parasite growth after 72 hrs by resazurin dye based assay
How it was run: (§1)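 Clonal L. donovani LdBOB promastigotes grown at 26 °C in modified M199. NTR1 and NTR2 overexpressers kept in nourseothricin 100 µg/mL. Triplicate 10 mL cultures seeded at 5×10^4 parasites/mL with drug for 72 h. Aliquots received 50 µM resazurin, read by fluorescence (ex 528/em 590 nm) after 4 h. Background-corrected 2-parameter fit gave EC50; at least two repeats, mean ± SD.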

[8] = Substrate activity at recombinant type-1 nitroreductase in promastigote stage of Leishmania donovani MHOM/SD/62/1S-CL2D LdBOB assessed as inhibition of parasite growth after 72 hrs by resazurin dye based assay; how it was run: as §1
[9] = Selectivity index, ratio of CC50 for human HepG2 cells to IC50 for intramacrophage amastigote stage of Leishmania donovani infected in human THP1 cells; type: toxicity, cell-based; settings: read-out: Ratio CC50/IC50
Leishmania donovani [10] = assay: Antileishmanial activity against wild type promastigote stage of Leishmania donovani MHOM/SD/62/1S-CL2D LdBOB after 72 hrs by resazurin dye based assay; type: functional, organism-based; how it was run: as §1
THP-1 = assay: (§2) Cytotoxicity against human THP1 cells assessed as reduction in cell viability after 72 hrs by MTT assay; type: cell-based; settings: thp-1, 72 h
How it was run: (§3)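 THP1 cells in complete RPMI with PMA (final 50 ng/mL) at 10⁶ cells/mL, differentiated 48 h. Compounds in DMSO (final <0.5% v/v) then added for 72 h at 37 °C. MTT (0.5 mg/mL in FCS-free medium) 2 h, formazan dissolved in DMSO, A570 with 630 nm reference. Viability as % of untreated control; CC50 from dose-response curve; doxorubicin positive control.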

Leishmania donovani [11] = assay: Antileishmanial activity against promastigote stage of Leishmania donovani MHOM/IN/00/DEVI assessed as inhibition of parasite metabolic activity after 72 hrs by MTT assay; type: functional, organism-based
How it was run: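 MHOM/IN/00/DEVI log-phase promastigotes in Schneider's medium with 20% FCS, 2 mM L-glutamine and antibiotics. Seeded at 10⁶ parasites/mL with compounds in DMSO (final <0.5% v/v), in duplicate, 72 h at 27 °C. MTT added for 4 h, stopped with 50% isopropanol–10% SDS, A570 read. IC50 by nonlinear regression, mean of three independent experiments.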

[12] = as §2; type: cell-based, THP-1; settings: THP1 cells; how it was run: as §3
[13] = tested on: Trypanosoma brucei brucei; assay: Selectivity ratio of IC50 for wild type bloodstream form of Trypanosoma brucei brucei S427 to substrate activity at recombinant type-1 nitroreductase in bloodstream form of Trypanosoma brucei brucei S427
How it was run: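 Bloodstream-form single-marker S427 grown at 37 °C in HMI9-T with 2.5 µg/mL G418. The NTR1-overexpressing line was also given 2.5 µg/mL phleomycin and induced with 1 µg/mL tetracycline 48 h before assay. Triplicate cultures seeded at 1×10^5 cells/mL with inhibitor; cell densities determined after 72 h to give EC50 for wild-type and NTR1 lines.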

[14] = tested on: Trypanosoma brucei brucei; assay: […] activity against wild type bloodstream form of Trypanosoma brucei brucei S427 after 72 hrs; type: functional, organism-based; settings: S427, 72 h
How it was run: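 Bloodstream-form T. brucei single marker S427 (T7RPOL TETR NEO) cultured at 37 °C in HMI9-T with 2.5 µg/mL G418. NTR1-overexpressing line kept in 2.5 µg/mL phleomycin and induced with 1 µg/mL tetracycline 48 h before the assay. Triplicate cultures seeded at 1×10^5 cells/mL with inhibitor; cell densities counted after 72 h to give EC50.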

SMILES	selectivity ratio [1]	selectivity ratio [2]	IC50 (Leishmania infantum)	IC50 [3]	CC50 (HepG2)	also measured
O=[N+]([O-])c1c(CS(=O)(=O)c2ccccc2)nc2c(-c3cccc(F)c3)cc(Cl)cn12	> 62.5	> 7.4	1700 nM	200 nM	> 12500 nM	–
O=[N+]([O-])c1c(CS(=O)(=O)c2ccccc2)nc2c(-c3ccccc3F)cc(Cl)cn12	–	–	–	–	> 3900 nM	–
O=[N+]([O-])c1c(CS(=O)(=O)c2ccccc2)nc2c(Br)cc(Cl)cn12	–	–	–	–	–	Activity [4]: -0.65 V
O=Cc1ccc(-c2cc(Cl)cn3c([N+](=O)[O-])c(CS(=O)(=O)c4ccccc4)nc23)cc1	> 390	> 8.2	3800 nM	80 nM	> 31200 nM	–
O=[N+]([O-])c1c(CS(=O)(=O)c2ccccc2)nc2c(Br)cc(Br)cn12	> 10.7	> 7.1	4400 nM	2900 nM	> 31000 nM	IC50 (Leishmania donovani [5]): 5500 nM; selectivity ratio [6]: > 17.2; IC50 [7]: 3000 nM; IC50 [8]: 70 nM; selectivity ratio [9]: > 5.6; IC50 (Leishmania donovani [10]): 1900 nM; Activity [4]: -0.59 V; CC50 (THP-1): > 25000 nM
O=[N+]([O-])c1c(CS(=O)(=O)c2ccccc2)nc2c(-c3ccc(Cl)cc3)cc(Cl)cn12	–	–	–	–	> 3900 nM	–
N#Cc1ccc(-c2cc(Cl)cn3c([N+](=O)[O-])c(CS(=O)(=O)c4ccccc4)nc23)cc1	–	–	–	–	> 3900 nM	–
O=[N+]([O-])c1c(CS(=O)(=O)c2ccccc2)nc2c(-c3ccc(F)cc3F)cc(Cl)cn12	–	–	–	–	> 7800 nM	–
CCN(CC)c1ccc(-c2cc(Cl)cn3c([N+](=O)[O-])c(CS(=O)(=O)c4ccccc4)nc23)cc1	> 36.3	> 6.2	2500 nM	430 nM	> 15600 nM	–
C[C@@H]1[C@H](O)[C@@H](C)/C=C/C=C/C=C/C=C/C=C/C=C/C=C/[C@H](O[C@@H]2O[C@H](C)[C@@H](O)[C@H](N)[C@@H]2O)C[C@@H]2O[C@](O)(C[C@@H](O)C[C@@H](O)[C@H](O)CC[C@@H](O)C[C@@H](O)CC(=O)O[C@H]1C)C[C@H](O)[C@H]2C(=O)O [AMPHOTERICIN B]	–	–	–	–	–	IC50 (Leishmania donovani [11]): 70 nM; CC50 at 72 h [12]: > 62500 nM
COc1cccc2c1C(=O)c1c(O)c3c(c(O)c1C2=O)C[C@@](O)(C(=O)CO)C[C@@H]3O[C@H]1C[C@H](N)[C@H](O)[C@H](C)O1 [DOXORUBICIN]	–	–	–	–	–	CC50 (THP-1): 1400 nM
O=[N+]([O-])c1c(CS(=O)(=O)c2ccccc2)nc2c(-c3ccc(C(F)(F)F)cc3)cc(Cl)cn12	–	–	–	–	> 3900 nM	–
O=[N+]([O-])c1c(CS(=O)(=O)c2ccccc2)nc2c(-c3cccc(C(F)(F)F)c3)cc(Cl)cn12	> 312	> 11.4	1100 nM	40 nM	> 12500 nM	Ratio IC50 [13]: 2; Activity [4]: -0.67 V; IC50 [14]: 90 nM
O=[N+]([O-])c1c(CS(=O)(=O)c2ccccc2)nc2c(-c3cccnc3)cc(Cl)cn12	> 136	> 15.7	2000 nM	230 nM	> 31300 nM	–
O=[N+]([O-])c1c(CS(=O)(=O)c2ccccc2)nc2c(-c3cccs3)cc(Cl)cn12	–	–	–	–	> 3900 nM	–
O=[N+]([O-])c1c(CS(=O)(=O)c2ccccc2)nc2c(-c3ccc(CO)cc3)cc(Cl)cn12	146	8.7	1500 nM	90 nM	13100 nM	–
O=[N+]([O-])c1c(CS(=O)(=O)c2ccccc2)nc2c(-c3ccc(F)cc3)cc(Cl)cn12	> 50.3	> 12	1300 nM	310 nM	> 15600 nM	–
CCCCCCCCCCCCCCCCOP(=O)([O-])OCC[N+](C)(C)C [MILTEFOSINE]	–	–	–	–	–	CC50 (THP-1): > 40000 nM
Cc1ccc(C(=O)Nc2ccc(S(=O)(=O)O)c3cc(S(=O)(=O)O)cc(S(=O)(=O)O)c23)cc1NC(=O)c1cccc(NC(=O)Nc2cccc(C(=O)Nc3cc(C(=O)Nc4ccc(S(=O)(=O)O)c5cc(S(=O)(=O)O)cc(S(=O)(=O)O)c45)ccc3C)c2)c1 [SURAMIN]	–	–	–	–	> 100000 nM	–
NCCC[C@](N)(C(=O)O)C(F)F [EFLORNITHINE, (S)-]	> 7.5	–	–	13300 nM	> 100000 nM	–
O=[N+]([O-])c1c(CS(=O)(=O)c2ccccc2)nc2c(-c3ccccc3)cc(Cl)cn12	> 25.6	> 10	1600 nM	610 nM	> 15600 nM	Activity [4]: -0.69 V
O=[N+]([O-])c1c(CS(=O)(=O)c2ccccc2)nc2c(-c3ccco3)cc(Cl)cn12	–	–	–	–	> 3900 nM	–
O=[N+]([O-])c1c(CS(=O)(=O)c2ccccc2)nc2c(-c3ccccc3C(F)(F)F)cc(Cl)cn12	324	14.2	1600 nM	70 nM	22700 nM	–
O=[N+]([O-])c1c(CS(=O)(=O)c2ccccc2)nc2c(-c3ccc(O)cc3)cc(Cl)cn12	> 30.5	> 4.2	3000 nM	410 nM	> 12500 nM	–
COc1ccc(-c2cc(Cl)cn3c([N+](=O)[O-])c(CS(=O)(=O)c4ccccc4)nc23)cc1	–	–	–	–	> 3900 nM	–
